Published values of several laboratories.
Compare with care: the assays were run in different laboratories.
Read-out: enzyme activity
Mode: inhibitor
PFF0160c: Dihydroorotate dehydrogenase (quinone), mitochondrial (PFF0160c, Plasmodium falciparum, UniProt Q08210)
PFF0160c E182D: Dihydroorotate dehydrogenase (quinone), mitochondrial (PFF0160c, Plasmodium falciparum, UniProt Q08210, E182D)

SMILES	target	assay	IC50 [nM]
Cc1c(Cc2ccc(C(F)(F)F)nc2)c[nH]c1C(=O)N[C@@H](C)CO	PFF0160c	absorbance	2700
Cc1nc(Nc2ccc(S(F)(F)(F)(F)F)cc2)c2c(CO)noc2n1	PFF0160c	absorbance	2800
CCN(CC)CC#Cc1ccc2[nH]c(C)c(Cl)c(=O)c2c1	PFF0160c E182D	absorbance	> 10000
Cc1nc(Nc2ccc(C(F)(F)F)cc2)c2c(C(F)(F)F)noc2n1	PFF0160c	absorbance	33
Cc1[nH]c(C(=O)NC(C)c2cnn(C)c2)c(C)c1Cc1ccc(C(F)(F)F)nc1 (stereo not shown)	PFF0160c	absorbance	> 30000
Cc1cc(Nc2ccc(Cl)cc2)n2ncnc2n1	PFF0160c		1600
COC(=O)C1=CNC=C(C(=O)OC)C1c1ccc(Cl)c([N+](=O)[O-])c1	PFF0160c	absorbance	716
Cc1cc(C(C)NC(=O)c2[nH]cc(-c3c[nH]c4cc(C(F)(F)F)ccc34)c2C)no1 (stereo not shown)	PFF0160c	absorbance	> 100000
CCCOc1ccccc1-c1nc2sc3c(c2c(=O)[nH]1)CCN(C)C3	PFF0160c E182D	absorbance	911
Cc1nc(NC2Cc3cc(F)c(F)cc3C2)c2c(C)noc2n1	PFF0160c	absorbance	48
